Reference: ChEMBL document CHEMBL4325899, “Synthesis and photocytotoxic activity of [1,2,3]triazolo[4,5-h][1,6]naphthyridines and [1,3]oxazolo[5,4-h][1,6]naphthyridines” (Eur J Med Chem, 2019)
pEC50: −log10 of the molar value. The source made the active and inactive calls. No cut-off for these calls is given here.

Experiments:
MCF7 [1] = experiment: Induction of ROS generation in human MCF7 cells at 0.4 uM preincubated for 30 mins followed by irradiation at 1.5 J/cm2 for 2 hrs by H2DCFDA probe-based fluorescence assay (reference value: 100%); assay type: functional
Procedure, shortened: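 MCF7 cells (3x10^4/well) seeded 24 h ahead to 80–90% confluence. Compound given for 30 min in phenol red- and serum-free medium. H2DCFDA (10 µM) added 15 min before irradiation at ~365 nm, 1.5 J/cm2. Fluorescence read 2 h after light (ex 485, em 535 nm) as % of untreated irradiated controls. Non-irradiated plates run alongside; three independent experiments.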

MCF7 [2] = experiment: Induction of mitochondrial dysfunction in human MCF7 cells assessed as mitochondria fusion at 400 nM after 6 hrs in presence of UV irradiation by Mitotracker Orange CMTM-ROS staining-based confocal microscopic analysis; assay type: functional, cell-based
Procedure, shortened: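 MCF7 cells (4x10^5) on glass slides for 24 h. Live-labelled with MitoTracker Orange CMTM-ROS (150 nM) for 45 min in phenol red- and serum-free medium. Compound then added and cells irradiated at 365 nm (1.5 J/cm2). Fixed in 2% PFA and nuclei counterstained. Mitochondrial network morphology imaged by confocal microscopy (ex 543, em 560–620 nm) 6 h post-treatment, with untreated, irradiated and non-irradiated controls.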

MCF7 [3] = experiment: Induction of lysosomal activation in human MCF7 cells at 400 nM after 6 hrs under UV-irradiation by Lysotracker Green DND 26 staining-based confocal microscopic analysis; assay type: functional, cell-based
Procedure, shortened: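 MCF7 cells (4x10^5) on glass slides for 24 h. Medium replaced with phenol red- and serum-free medium containing LysoTracker Green DND-26 (175 nM) for 45 min. Compound then added and cells irradiated at 365 nm (1.5 J/cm2). Cells then PBS-washed, fixed in 2% PFA and mounted. Acidic compartments imaged by confocal microscopy (ex 488, em 500–530 nm) against non-irradiated and untreated controls.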

A-375 = experiment: Phototoxicity against human A375 cells preincubated for 5 mins followed by compound washout and subsequent UV irradiation at 1.5 J/cm2 for 5 mins measured after 72 hrs by MTT assay; assay type: functional, cell-based; conditions: A-375, light or radiation study
Procedure, shortened: (§1)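 Compounds were diluted in DMSO (0.5% final), applied in triplicate for 5 min, then washed out with PBS. After medium removal, cells were irradiated on ice for 5 min at 365 nm (1.5 J/cm²) and then kept 72 h at 37 °C. Viability was read by MTT at 540 nm and expressed relative to 0.5% DMSO controls given the same treatment. EC50 is the concentration killing 50%, as the mean ± SD of at least three experiments.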

HT-29 = experiment: Phototoxicity against human HT-29 cells preincubated for 5 mins followed by compound washout and subsequent UV irradiation at 1.5 J/cm2 for 5 mins measured after 72 hrs by MTT assay; assay type: functional, cell-based; conditions: HT-29, light or radiation study; procedure, shortened: as §1
MCF7 [4] = experiment: Phototoxicity against human MCF7 cells preincubated for 5 mins followed by compound washout and subsequent UV irradiation at 1.5 J/cm2 for 5 mins measured after 72 hrs by MTT assay; assay type: functional, cell-based; conditions: MCF7, light or radiation study; procedure, shortened: as §1
MCF-10A = experiment: Phototoxicity against human MCF10A cells preincubated for 5 mins followed by compound washout and subsequent UV irradiation at 1.5 J/cm2 for 5 mins measured after 72 hrs by MTT assay; assay type: cell-based; conditions: light or radiation study; procedure, shortened: as §1
[5] = Dark toxicity against human A375 cells preincubated for 5 mins followed by compound washout and measured after 72 hrs by MTT assay; assay type: cell-based, A-375
Procedure, shortened: (§2)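 Cells were plated and allowed to attach overnight. Compounds were diluted in DMSO (0.5% final), with each concentration in triplicate, and applied for 5 min. Cells were then washed in PBS and given fresh medium. Without irradiation, cells were held 72 h at up to 50 μM. MTT (5 mg/mL stock) was added for 4 h, crystals were dissolved in SDS/HCl overnight, and absorbance was read at 540 nm. CC50 is the concentration killing 50% of cells, taken as the mean of at least three experiments.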

[6] = Dark toxicity against human HT-29 cells preincubated for 5 mins followed by compound washout and measured after 72 hrs by MTT assay; assay type: cell-based; procedure, shortened: as §2
[7] = Dark toxicity against human MCF7 cells preincubated for 5 mins followed by compound washout and measured after 72 hrs by MTT assay; assay type: cell-based; procedure, shortened: as §2
[8] = Dark toxicity against human MCF10A cells preincubated for 5 mins followed by compound washout and measured after 72 hrs by MTT assay; assay type: cell-based, MCF-10A; procedure, shortened: as §2
MCF7 [9] = experiment: Induction of ROS generation in human MCF7 cells at 2 uM preincubated for 30 mins followed by irradiation at 1.5 J/cm2 for 2 hrs by H2DCFDA probe-based fluorescence assay; assay type: functional, cell-based
Procedure, shortened: (§3)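 MCF7 cells (3x10⁴) were plated 24 h ahead to reach 80–90% confluence. Compounds were applied for 30 min in phenol-red-free, serum-free medium, and H2DCFDA (10 µM) was added 15 min before irradiation (1.5 J/cm², ~365 nm) or no irradiation. DCF fluorescence (485/535 nm) was read 2 h after light and expressed relative to untreated controls (100%). PMA (400 nM) served as positive control; three independent experiments.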

MCF7 [10] = experiment: Induction of apoptosis in human MCF7 cells assessed as viable cells at EC50 after 4 hrs in presence of photoirradiation by Annexin V-FITC/propidium iodide staining-based flow cytometric analysis (reference value: 95%); assay type: functional
MCF7 [11] = experiment: Induction of apoptosis in human MCF7 cells assessed as apoptotic cells at EC50 after 4 hrs in presence of photoirradiation by Annexin V-FITC/propidium iodide staining-based flow cytometric analysis relative to control; assay type: functional
MCF7 [12] = experiment: Induction of apoptosis in human MCF7 cells assessed as necrotic cells at EC50 after 4 hrs in presence of photoirradiation by Annexin V-FITC/propidium iodide staining-based flow cytometric analysis relative to control; assay type: functional
MCF7 [13] = experiment: Induction of lysosomal activation in human MCF7 cells at 2 uM after 2 hrs in presence of UV irradiation by Lysotracker Green DND 26 staining-based confocal microscopic analysis; assay type: functional, cell-based
Procedure, shortened: (§4)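 MCF7 cells (4x10⁵) on glass slides were loaded with LysoTracker Green DND-26 (175 nM) for 45 min in phenol-red-free, serum-free medium, before 2 µM compound with or without UV activation. Cells were fixed in 2% PFA 20 min or 2 h after UV and imaged confocally (ex 488 nm, em 500–530 nm). Controls were untreated cells with and without irradiation, and cells given PMA (400 nM).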

MCF7 [14] = experiment: Induction of lysosomal activation in human MCF7 cells at 2 uM after 2 hrs in absence of UV irradiation by Lysotracker Green DND 26 staining-based confocal microscopic analysis; assay type: cell-based; conditions: mcf7, 2 h; procedure, shortened: as §4
MCF7 [15] = experiment: Induction of mitochondrial dysfunction in human MCF7 cells at 2 uM after 2 hrs in presence of UV irradiation by Mitotracker Orange CMTM-ROS staining-based confocal microscopic analysis; assay type: functional, cell-based
Procedure, shortened: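 MCF7 cells (4x10⁵) were plated on glass slides for 24 h. They were then loaded with MitoTracker Orange CMTM-ROS (150 nM) for 45 min in phenol-red-free, serum-free medium, before 2 µM compound and UV photoactivation. Cells were fixed in 2% PFA 20 min or 2 h after UV and imaged confocally (ex 543 nm, em 560–620 nm). PMA (400 nM) served as ROS-inducer control.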

[16] = Solubility of the compound in DMSO; assay type: physicochemical
MCF7 [17] = experiment: Cell cycle arrest in human MCF7 cells assessed as accumulation of cells at subG1 phase at EC50 after 24 hrs under UV-irradiation by propidium iodide staining-based flow cytometric analysis (reference value: 4.8%); assay type: functional
MCF7 [18] = experiment: Cell cycle arrest in human MCF7 cells assessed as accumulation of cells at G0/G1 phase at EC50 after 24 hrs under UV-irradiation by propidium iodide staining-based flow cytometric analysis (reference value: 44.2%); assay type: functional
MCF7 [19] = experiment: Cell cycle arrest in human MCF7 cells assessed as accumulation of cells at S phase at EC50 after 24 hrs under UV-irradiation by propidium iodide staining-based flow cytometric analysis (reference value: 24.7%); assay type: functional
MCF7 [20] = experiment: Cell cycle arrest in human MCF7 cells assessed as accumulation of cells at G2/M phase at EC50 after 24 hrs under UV-irradiation by propidium iodide staining-based flow cytometric analysis (reference value: 26.3%); assay type: functional
[21] = Photogeneration of oxygen in aqueous acetonitrile/water solution at 2.3 x 10^-5M measured after 1 hr under 150W irradiation by ADPA probe based spectra analysis
MCF7 [22] = experiment: Induction of ROS generation in human MCF7 cells at 0.5 to 2 uM measured after 30 mins under dark condition by H2DCFDA probe-based fluorescence assay; assay type: cell-based; conditions: mcf7, 0.5 h; procedure, shortened: as §3
MCF7 [23] = experiment: Induction of ROS generation in human MCF7 cells at 2 uM measured after 30 mins under dark condition by H2DCFDA probe-based fluorescence assay; assay type: cell-based; conditions: mcf7, 0.5 h; procedure, shortened: as §3

SMILES: CCCCCCCCCCCCCC(=O)O[C@@H]1[C@@H](C)[C@@]2(O)[C@@H](C=C(CO)C[C@]3(O)C(=O)C(C)=C[C@@H]23)[C@@H]2C(C)(C)[C@]12OC(C)=O [PHORBOL MYRISTATE ACETATE]
- Activity (MCF7 [1]): 120%
- Activity (MCF7 [2]): Active
- Activity (MCF7 [3]): Active

SMILES: COc1ccc(-n2nnc3c4nc(C)ccc4c(C)nc32)cc1
- pEC50 (A-375): < 4.30
- pEC50 (HT-29): < 4.30
- pEC50 (MCF7 [4]): < 4.30
- pEC50 (MCF-10A): < 4.30
- CC50 at 72 h [5]: > 50 µM
- CC50 at 72 h [6]: > 50 µM
- CC50 at 72 h [7]: > 50 µM
- CC50 at 72 h [8]: > 50 µM
- Activity (MCF7 [9]): inactive
- Activity (MCF7 [10]): 90%
- Activity (MCF7 [11]): 4%
- Activity (MCF7 [12]): 7%
- Activity (MCF7 [13]): inactive
- Activity (MCF7 [14]): Non-Toxic
- Activity (MCF7 [15]): inactive
- solubility [16]: Soluble
- Activity (MCF7 [17]): 4.5%
- Activity (MCF7 [18]): 43.2%
- Activity (MCF7 [19]): 25.7%
- Activity (MCF7 [20]): 26.6%
- Activity [21]: Active
- Activity (MCF7 [22]): Non-Toxic
- Activity (MCF7 [23]): Non-Toxic
